Data published in ChEMBL document CHEMBL4257453, “Identification of karanjin isolated from the Indian beech tree as a potent CYP1 enzyme inhibitor with cellular efficacy via screening of a natural product repository” (Medchemcomm, 2018).
pIC50, pKi: −log10 of the molar value.

Key:
CYP1A2 = target: T1, CYP1A2 (Homo sapiens, UniProt P05177); assay: Inhibition of recombinant human CYP1A2 expressed in baker's yeast-derived microsomes (Sacchrosomes) at 10 uM using 3-cyano-7-ethoxycoumarin substrate by EROD assay relative to control; format: ADME; conditions: probe 3-cyano-7-ethoxycoumarin
T1 sequence (P05177 whole entry): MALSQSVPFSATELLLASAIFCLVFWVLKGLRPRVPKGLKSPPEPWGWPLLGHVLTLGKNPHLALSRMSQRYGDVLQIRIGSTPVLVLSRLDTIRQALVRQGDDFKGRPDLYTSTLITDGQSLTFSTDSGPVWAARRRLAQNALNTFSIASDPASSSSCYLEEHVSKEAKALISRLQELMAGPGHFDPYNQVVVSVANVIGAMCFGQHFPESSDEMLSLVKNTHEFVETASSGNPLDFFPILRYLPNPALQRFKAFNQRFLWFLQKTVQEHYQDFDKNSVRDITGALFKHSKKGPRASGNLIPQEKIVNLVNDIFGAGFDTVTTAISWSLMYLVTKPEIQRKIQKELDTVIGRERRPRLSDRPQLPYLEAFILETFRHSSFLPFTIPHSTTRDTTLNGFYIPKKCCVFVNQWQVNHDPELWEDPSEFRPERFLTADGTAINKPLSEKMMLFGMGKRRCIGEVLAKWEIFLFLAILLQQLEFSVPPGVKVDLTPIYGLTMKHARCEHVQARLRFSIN
Procedure, shortened: (§1)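 Yeast microsomes carrying recombinant CYP (Sacchrosomes). Substrates per isoform are 7-ethoxyresorufin, 3-cyano-7-ethoxycoumarin, EOMCC or dibenzylfluorescein, read as endpoint fluorescence. Background from compound-only wells without enzyme is subtracted. Independent triplicate runs; α-naphthoflavone positive control.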

CYP1A1 [1] = target: T2, CYP1A1 (Homo sapiens, UniProt P04798); assay: Inhibition of recombinant human CYP1A1 expressed in baker's yeast-derived microsomes (Sacchrosomes) at 10 uM using 7-ethoxyresorufin substrate by EROD assay relative to control; conditions: probe 7-ethoxyresorufin; procedure, shortened: as §1
T2 sequence (P04798 whole entry): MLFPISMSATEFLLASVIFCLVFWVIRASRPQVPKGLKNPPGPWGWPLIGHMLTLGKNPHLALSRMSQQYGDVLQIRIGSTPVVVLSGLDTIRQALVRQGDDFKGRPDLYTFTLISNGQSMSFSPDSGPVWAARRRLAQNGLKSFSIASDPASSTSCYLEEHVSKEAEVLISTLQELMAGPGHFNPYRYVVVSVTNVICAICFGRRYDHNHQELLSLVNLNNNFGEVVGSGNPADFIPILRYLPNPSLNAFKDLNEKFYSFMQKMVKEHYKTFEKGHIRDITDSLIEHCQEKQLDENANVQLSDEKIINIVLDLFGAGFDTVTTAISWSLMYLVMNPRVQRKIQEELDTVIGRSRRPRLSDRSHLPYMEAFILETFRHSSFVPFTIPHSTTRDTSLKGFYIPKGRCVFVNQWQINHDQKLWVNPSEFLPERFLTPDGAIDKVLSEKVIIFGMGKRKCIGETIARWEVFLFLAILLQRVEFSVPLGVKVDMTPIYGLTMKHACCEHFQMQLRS

CYP2D6 = CYP2D6 (Homo sapiens, UniProt P10635); assay: Inhibition of recombinant human CYP2D6 expressed in baker's yeast-derived microsomes (Sacchrosomes) at 10 uM using 7-ethoxy-methyloxy-3-cyanocoumarin substrate by EROD assay relative to control; format: ADME; conditions: probe 7-ethoxy-methyloxy-3-cyanocoumarin
Procedure, shortened: as §1, with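 “(Sacchrosomes). […]” for “(Sacchrosomes).”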

CYP1A1 [2] = target: T2, CYP1A1; assay: Inhibition of human recombinant CYP1A1 expressed in HEK293 cells at 10 uM using 7-ethoxyresorufin substrate preincubated for 30 mins followed by substrate addition and measured after 60 mins by fluorescence assay relative to control; format: cell-based; conditions: HEK293 cells expressing human recombinant CYP1A1, probe 7-ethoxyresorufin
Procedure, shortened: (§2)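 HEK293 cells adapted to suspension and transiently transfected with pcDNA3.1 plasmids carrying the individual CYP; 100×10^3 cells per well in triplicate. […] Fluorogenic substrate is then added at 5 μM and fluorescence read for 60 min.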

CYP2C9 = CYP2C9 (Homo sapiens, UniProt P11712); assay: Inhibition of recombinant human CYP2C9 expressed in baker's yeast-derived microsomes (Sacchrosomes) at 10 uM using 3-cyano-7-ethoxycoumarin substrate by EROD assay relative to control; format: ADME; conditions: probe 3-cyano-7-ethoxycoumarin
Procedure, shortened: as §1, with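 “(Sacchrosomes). […]” for “(Sacchrosomes).”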

Cytochrome P450 2C19 = Cytochrome P450 2C19 (Homo sapiens, UniProt P33261); assay: Inhibition of human recombinant CYP2C19 expressed in HEK293 cells using 3-cyano-7-ethoxycoumarin substrate substrate preincubated for 30 mins followed by substrate addition and measured after 60 mins by fluorescence assay relative to control; format: ADME, cell-based; procedure, shortened: as §2
Cytochrome P450 1A2 = target: T3, Cytochrome P450 1A2 (Homo sapiens, UniProt P05177); assay: Inhibition of human recombinant CYP1A2 expressed in HEK293 cells using 3-cyano-7-ethoxycoumarin substrate preincubated for 30 mins followed by substrate addition and measured after 60 mins by fluorescence assay relative to control; format: ADME, cell-based; procedure, shortened: as §2
T3 sequence (P05177 whole entry): T1 sequence (P05177 whole entry)

CYP1B1 = target: T4, CYP1B1 (Homo sapiens, UniProt Q16678); assay: Inhibition of recombinant human CYP1B1 expressed in baker's yeast-derived microsomes (Sacchrosomes) at 10 uM using 7-ethoxyresorufin substrate by EROD assay relative to control; format: ADME; conditions: probe 7-ethoxyresorufin
T4 sequence (Q16678 whole entry): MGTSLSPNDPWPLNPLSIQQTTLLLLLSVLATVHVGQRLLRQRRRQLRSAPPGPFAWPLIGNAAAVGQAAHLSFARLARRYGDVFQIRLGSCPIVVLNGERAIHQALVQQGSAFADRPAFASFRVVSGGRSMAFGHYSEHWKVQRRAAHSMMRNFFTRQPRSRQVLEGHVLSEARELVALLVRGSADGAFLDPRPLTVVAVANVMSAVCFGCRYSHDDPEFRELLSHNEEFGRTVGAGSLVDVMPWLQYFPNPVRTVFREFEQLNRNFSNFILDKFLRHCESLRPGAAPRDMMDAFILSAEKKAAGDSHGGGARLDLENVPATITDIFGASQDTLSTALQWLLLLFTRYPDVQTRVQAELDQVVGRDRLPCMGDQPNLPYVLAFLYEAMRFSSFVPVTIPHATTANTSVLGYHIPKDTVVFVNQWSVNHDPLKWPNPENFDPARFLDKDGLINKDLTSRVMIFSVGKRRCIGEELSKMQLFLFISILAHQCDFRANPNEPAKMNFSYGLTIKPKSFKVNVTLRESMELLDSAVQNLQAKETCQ
Procedure, shortened: as §1, with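 “(Sacchrosomes). […]” for “(Sacchrosomes).”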

Cytochrome P450 1A1 = target: T5, Cytochrome P450 1A1 (Homo sapiens, UniProt P04798); assay: Inhibition of human recombinant CYP1A1 expressed in HEK293 cells using 7-ethoxyresorufin substrate preincubated for 30 mins followed by substrate addition and measured after 60 mins by fluorescence assay relative to control; format: cell-based; procedure, shortened: as §2
T5 sequence (P04798 whole entry): T2 sequence (P04798 whole entry)

Cytochrome P450 3A4 = Cytochrome P450 3A4 (Homo sapiens, UniProt P08684); assay: Inhibition of human recombinant CYP3A4 expressed in HEK293 cells using dibenzylfluorescein substrate substrate preincubated for 30 mins followed by substrate addition and measured after 60 mins by fluorescence assay relative to control; format: ADME, cell-based
Procedure, shortened: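 HEK293 cells adapted to suspension and transiently transfected with pcDNA3.1 plasmids carrying the individual CYP; 100×10^3 cells per well in triplicate. Fluorogenic substrate is then added at 5 μM and fluorescence read for 60 min.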

Cytochrome P450 2D6 = Cytochrome P450 2D6 (Homo sapiens, UniProt P10635); assay: Inhibition of human recombinant CYP2D6 expressed in HEK293 cells using 7-ethoxy-methyloxy-3-cyanocoumarin substrate substrate preincubated for 30 mins followed by substrate addition and measured after 60 mins by fluorescence assay relative to control; format: ADME, cell-based; procedure, shortened: as §2
Cytochrome P450 2C9 = Cytochrome P450 2C9 (Homo sapiens, UniProt P11712); assay: Inhibition of human recombinant CYP2C9 expressed in HEK293 cells using 3-cyano-7-ethoxycoumarin substrate substrate preincubated for 30 mins followed by substrate addition and measured after 60 mins by fluorescence assay relative to control; format: ADME, cell-based; procedure, shortened: as §2
CYP3A4 = CYP3A4 (Homo sapiens, UniProt P08684); assay: Inhibition of recombinant human CYP3A4 expressed in baker's yeast-derived microsomes (Sacchrosomes) at 10 uM using dibenzylfluorescein substrate by EROD assay relative to control; format: ADME; conditions: probe dibenzylfluorescein
Procedure, shortened: as §1, with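 “(Sacchrosomes). […]” for “(Sacchrosomes).”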

Cytochrome P450 1B1 = target: T6, Cytochrome P450 1B1 (Homo sapiens, UniProt Q16678); assay: Inhibition of human recombinant CYP1B1 expressed in HEK293 cells using 7-ethoxyresorufin substrate substrate preincubated for 30 mins followed by substrate addition and measured after 60 mins by fluorescence assay relative to control; format: ADME, cell-based; procedure, shortened: as §2
T6 sequence (Q16678 whole entry): T4 sequence (Q16678 whole entry)

CYP2C19 = CYP2C19 (Homo sapiens, UniProt P33261); assay: Inhibition of recombinant human CYP2C19 expressed in baker's yeast-derived microsomes (Sacchrosomes) at 10 uM using 3-cyano-7-ethoxycoumarin substrate by EROD assay relative to control; format: ADME; conditions: probe 3-cyano-7-ethoxycoumarin
Procedure, shortened: as §1, with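 “(Sacchrosomes). […]” for “(Sacchrosomes).”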

Sequence of Cytochrome P450 3A4 (P08684 whole entry): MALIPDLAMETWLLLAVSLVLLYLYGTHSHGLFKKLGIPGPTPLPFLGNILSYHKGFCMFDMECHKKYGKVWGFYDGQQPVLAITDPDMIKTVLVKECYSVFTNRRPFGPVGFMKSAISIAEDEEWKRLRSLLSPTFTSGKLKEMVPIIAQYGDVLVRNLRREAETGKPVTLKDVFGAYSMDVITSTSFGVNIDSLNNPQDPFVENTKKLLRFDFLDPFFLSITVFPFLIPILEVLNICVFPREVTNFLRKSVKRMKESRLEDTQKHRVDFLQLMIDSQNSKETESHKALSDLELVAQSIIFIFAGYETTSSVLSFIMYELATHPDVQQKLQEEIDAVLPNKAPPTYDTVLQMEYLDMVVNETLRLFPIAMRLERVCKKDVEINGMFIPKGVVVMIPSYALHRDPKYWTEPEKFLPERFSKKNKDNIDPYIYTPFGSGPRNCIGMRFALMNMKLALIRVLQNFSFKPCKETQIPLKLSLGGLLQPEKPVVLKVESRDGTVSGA
Sequence of CYP3A4 (P08684 whole entry): as above
Sequence of CYP2C9 (P11712 whole entry): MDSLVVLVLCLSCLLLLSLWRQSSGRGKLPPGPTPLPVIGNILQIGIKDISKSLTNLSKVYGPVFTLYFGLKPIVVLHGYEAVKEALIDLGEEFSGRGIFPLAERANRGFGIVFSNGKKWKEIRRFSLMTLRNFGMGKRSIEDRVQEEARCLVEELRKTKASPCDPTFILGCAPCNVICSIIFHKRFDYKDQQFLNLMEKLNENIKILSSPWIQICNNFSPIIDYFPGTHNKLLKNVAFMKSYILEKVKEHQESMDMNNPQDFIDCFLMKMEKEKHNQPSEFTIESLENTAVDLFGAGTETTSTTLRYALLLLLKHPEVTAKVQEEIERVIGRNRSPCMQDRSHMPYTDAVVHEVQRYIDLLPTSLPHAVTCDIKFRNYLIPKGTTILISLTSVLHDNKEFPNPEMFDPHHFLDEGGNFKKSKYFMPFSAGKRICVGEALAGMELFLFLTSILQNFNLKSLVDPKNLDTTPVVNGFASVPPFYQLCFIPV
Sequence of Cytochrome P450 2C9 (P11712 whole entry): as above
Sequence of Cytochrome P450 2C19 (P33261 whole entry): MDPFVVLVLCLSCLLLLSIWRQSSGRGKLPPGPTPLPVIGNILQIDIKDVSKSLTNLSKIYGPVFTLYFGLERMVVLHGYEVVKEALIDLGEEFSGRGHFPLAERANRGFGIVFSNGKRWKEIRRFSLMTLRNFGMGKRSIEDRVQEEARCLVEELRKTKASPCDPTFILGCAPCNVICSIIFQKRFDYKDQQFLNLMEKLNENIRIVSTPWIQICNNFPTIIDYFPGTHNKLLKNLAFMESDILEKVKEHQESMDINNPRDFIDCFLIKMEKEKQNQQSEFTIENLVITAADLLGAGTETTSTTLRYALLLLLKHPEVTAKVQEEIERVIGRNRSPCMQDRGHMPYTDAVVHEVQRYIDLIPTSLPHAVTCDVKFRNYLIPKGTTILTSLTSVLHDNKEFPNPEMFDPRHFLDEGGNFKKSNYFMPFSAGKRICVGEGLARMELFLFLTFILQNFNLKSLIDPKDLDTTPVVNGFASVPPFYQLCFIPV
Sequence of CYP2C19 (P33261 whole entry): as above
Sequence of CYP2D6 (P10635 whole entry): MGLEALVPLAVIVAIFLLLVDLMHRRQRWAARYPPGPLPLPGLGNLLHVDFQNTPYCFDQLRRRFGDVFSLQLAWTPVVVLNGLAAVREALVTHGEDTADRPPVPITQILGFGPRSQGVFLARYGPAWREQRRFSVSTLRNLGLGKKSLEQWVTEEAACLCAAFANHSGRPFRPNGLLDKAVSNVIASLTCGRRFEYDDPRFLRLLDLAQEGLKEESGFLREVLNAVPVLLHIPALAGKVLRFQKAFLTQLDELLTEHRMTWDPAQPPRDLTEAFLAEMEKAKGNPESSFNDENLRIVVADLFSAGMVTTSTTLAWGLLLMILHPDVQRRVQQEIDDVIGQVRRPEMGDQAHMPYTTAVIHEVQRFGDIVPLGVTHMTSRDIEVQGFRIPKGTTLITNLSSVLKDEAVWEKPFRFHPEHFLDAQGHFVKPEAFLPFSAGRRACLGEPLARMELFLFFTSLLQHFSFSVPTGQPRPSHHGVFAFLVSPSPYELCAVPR
Sequence of Cytochrome P450 2D6 (P10635 whole entry): as above

| inhibition at 10 µM (CYP1A2) | inhibition at 10 µM (CYP1A1 [1]) | inhibition at 10 µM (CYP2D6) | inhibition at 1 h, 10 µM (CYP1A1 [2]) | inhibition at 10 µM (CYP2C9) | pIC50 (Cytochrome P450 2C19) | pIC50 (Cytochrome P450 1A2) | pKi (Cytochrome P450 1A2) | inhibition at 10 µM (CYP1B1) | pIC50 (Cytochrome P450 1A1) | pKi (Cytochrome P450 1A1) | pIC50 (Cytochrome P450 3A4) | pIC50 (Cytochrome P450 2D6) | pIC50 (Cytochrome P450 2C9) | inhibition at 10 µM (CYP3A4) | pIC50 (Cytochrome P450 1B1) | inhibition at 10 µM (CYP2C19) | SMILES |
| --- | --- | --- | --- | --- | --- | --- | --- | --- | --- | --- | --- | --- | --- | --- | --- | --- | --- |
| 55% | 50 to 52% | 5% | 41% | 3% | < 5.00 | 5.06 | 5.06 | 7% | 5.03 | 5.02 | < 5.00 | < 5.00 | < 5.00 | 10% | 6.67 | 2% | Nc1nccc(-c2c[nH]c3ccc(Br)cc23)n1 [MERIDIANIN C] |
| 90% | 80% | 13% | 96% | 7% | < 5.00 | 6.05 | 6.11 | 70% | 5.86 | 5.85 | < 5.00 | < 5.00 | < 5.00 | 9% | 5.60 | 5% | COc1ccc(-c2cc(=O)c3c(O)c(OC)c(OC)cc3o2)cc1OC |

| SMILES | inhibition at 10 µM (CYP1A2) | inhibition at 10 µM (CYP1A1 [1]) | inhibition at 10 µM (CYP2D6) | inhibition at 1 h, 10 µM (CYP1A1 [2]) | inhibition at 10 µM (CYP2C9) | pIC50 (Cytochrome P450 2C19) | pIC50 (Cytochrome P450 1A2) | pKi (Cytochrome P450 1A2) | inhibition at 10 µM (CYP1B1) | pIC50 (Cytochrome P450 1A1) | pKi (Cytochrome P450 1A1) | pIC50 (Cytochrome P450 3A4) | pIC50 (Cytochrome P450 2D6) | pIC50 (Cytochrome P450 2C9) | inhibition at 10 µM (CYP3A4) | pIC50 (Cytochrome P450 1B1) | inhibition at 10 µM (CYP2C19) |
| --- | --- | --- | --- | --- | --- | --- | --- | --- | --- | --- | --- | --- | --- | --- | --- | --- | --- |
| O=C1C=CC(=O)c2c(O)ccc(O)c21 [NAPHTHAZALIN] | 82% | 79 to 99% | 5% | 78% | 5% | < 5.00 | 5.67 | 5.65 | 8% | 5.42 | 5.44 | < 5.00 | < 5.00 | < 5.00 | 15% | < 5.00 | 4% |
